Screening data deposited in PubChem BioAssay by several laboratories.
Sampled rows, rich in hits. Any-hit rate of the full collection: about 4.1%.
APP 5'UTR act – APP 5'UTR luciferase reporter activation | SH-SY5Y APP 5'UTR luciferase reporter, luminescence; zero percent = DMSO vehicle wells | activation, % at 2 µM | AID 1276 | hit rate 1% among 190,000;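 active means activation above a set limit, based on mean plus 3 SD of controls, cut at about 140% in these data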
FLuc stim CS – firefly luciferase counter-screen for stimulation assays; P08659; ATPlite luciferase biochemical, luminescence, 10 min; 0 = ATP-free wells, 1 = DMSO control; activation factor at 10 µM; 200,000 tested, under 10 active; AID 1027;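 active means luciferase activation factor, scaled between plate controls, of at least 2 with compound at 10 µM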
Target sequence (P08659 whole entry, looked up): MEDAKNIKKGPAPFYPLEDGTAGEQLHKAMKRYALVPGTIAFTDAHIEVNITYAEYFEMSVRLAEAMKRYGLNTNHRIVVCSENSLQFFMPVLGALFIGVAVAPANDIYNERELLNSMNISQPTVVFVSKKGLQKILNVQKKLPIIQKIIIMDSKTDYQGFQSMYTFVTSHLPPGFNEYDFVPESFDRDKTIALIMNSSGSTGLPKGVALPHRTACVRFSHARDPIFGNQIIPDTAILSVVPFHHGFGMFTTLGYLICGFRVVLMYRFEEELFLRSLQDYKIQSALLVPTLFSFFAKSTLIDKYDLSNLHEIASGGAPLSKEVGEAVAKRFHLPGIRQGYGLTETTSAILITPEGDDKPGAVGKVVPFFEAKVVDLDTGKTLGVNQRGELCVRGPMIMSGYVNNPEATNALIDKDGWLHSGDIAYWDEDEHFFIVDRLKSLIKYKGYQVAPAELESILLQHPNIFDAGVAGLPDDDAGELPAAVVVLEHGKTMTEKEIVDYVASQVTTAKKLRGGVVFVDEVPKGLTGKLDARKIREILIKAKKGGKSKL
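System: luciferase plus luciferin reagent, cell-free; medium: PBS as buffer for the ATP substrate; dosing: test compounds dosed from 2 mM stocks in 100% DMSO; timing: 10 min post-reagent at room temperature; measured by: luminescence measurement of luciferase light output; evaluation: luciferase activation, seen as luminescence increase over controls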
NF-kB expr up – raises NF-kB expression in human neuronal cells; NF-kB reporter expression; active compounds read high; fold change at 12.5 µM; hit rate 1.6% among 190,000; in the data active means fold change above about 3.3
FLuc inhib CS – counter-screen for luciferase assay inhibitors: firefly luciferase inhibition | inhibition, % at 10 µM | ATPLite firefly luciferase biochemical luminescence, 10 min | AID 1006 | hit rate 1.5% among 200,000 | P08659;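 active means inhibition above about 50% when tested at 10 µM, limit read from the data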
STAT1 activator – activators of IFN-gamma induced STAT1 signaling; NIH 3T3 STAT1-luciferase reporter, luminescence; 100% = IFN-gamma alone, no compound; activation (% of control), % at 5.5 µM; hit rate 2.6% among 200,000;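 active means activation above the screen-wide mean activation plus 3 SD, cut at about 130% in these data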
Each line names hits and unclear results; the compound was inactive in the other large screens.

COc1cc(OC)cc(C(=O)NCC(=O)OCc2nc3ccccc3s2)c1	APP 5'UTR act 140, STAT1 activator 145
O=C(O)CC(=O)Nc1ccccc1	none
O=C(Nc1ccccc1)N1CCc2ccccc2C1	none
C=CCn1c(/N=C/c2ccc(N(C)C)cc2)nc2ccccc21	FLuc inhib CS 94
Cc1ccc(/C=N/Nc2ccc3ccccc3n2)o1	APP 5'UTR act 183, FLuc inhib CS 87
CC(=O)Nc1cccc(Oc2ccc(-c3noc(C)n3)cc2)c1	STAT1 activator 138.4
N/C(=N\OC(=O)c1ccco1)c1cccc([N+](=O)[O-])c1	none
O=C1c2ccccc2C(=O)C1c1ccnc2ccccc12	APP 5'UTR act 146.1, FLuc inhib CS 91.2 (no result: NF-kB expr up)
Nc1ccc2oc(=O)c3ccccc3c2c1	STAT1 activator 134
S=C(N/N=C/c1ccc2ncccc2c1)Nc1ccccc1	FLuc inhib CS 55
c1ccc(Cn2nnnc2C(c2cccs2)N2CCOCC2)cc1 (stereo not drawn)	none
ON1C2CCCCC2N(O)C1c1c(F)c(F)c(F)c(F)c1F (stereo not drawn)	none
O=C(OCc1nc2ccccc2s1)c1cccs1	STAT1 activator 137
Cc1ccccc1NC(=O)c1csc2c1CCCC2	none
CC(OC(=O)c1ccc(S(=O)(=O)N(C)c2ccccc2)cc1)C(=O)NCCC1=CCCCC1 (stereo not drawn)	none
O=C(N/N=C1\CCc2ccccc21)c1ccccc1O	NF-kB expr up 3.8, FLuc inhib CS 90
COC(=O)Cc1ccc(NC(=S)N2CCCCC2C)cc1 (stereo not drawn)	FLuc inhib CS 83
CC(C)(C)c1ccc(-c2noc(CCC(=O)N3CCOCC3)n2)cc1	FLuc inhib CS 82.6
COC(=O)c1ccc2nc(-c3ccc4c(c3)OCO4)cn2c1	NF-kB expr up 5, FLuc inhib CS 85
O=C(COC(=O)C1(c2ccc(F)cc2)CCCC1)N1CCN(C(=O)c2ccco2)CC1	none
O=C(NCCCN1CCOCC1)c1cc(-c2ccccc2)on1	NF-kB expr up 5.5
COc1ccc(-c2nn(-c3ccccc3)cc2/C=N/NC(=S)NC(C)C)cc1OC	none
c1cnc2nc(-c3ccc4c(c3)OCO4)cn2c1	FLuc inhib CS 55, STAT1 activator 136
Cc1cc(=O)oc(C)c1C(=O)NCc1cccnc1	none
O=C(COC(=O)CC1CCCC1)Nc1cc2c(cc1Cl)C(=O)c1ccccc1C2=O	STAT1 activator 129
O=c1[nH]c(NCCO)nc2ncn(Cc3ccccc3)c12	none (no result: APP 5'UTR act)
Fc1ccc(Nc2ccc3ccccc3n2)c(F)c1	APP 5'UTR act 200, NF-kB expr up 11, FLuc inhib CS 70
COc1cc(C(c2c(C)[nH][nH]c2=O)c2c(C)[nH][nH]c2=O)ccc1OCc1ccc([N+](=O)[O-])cc1	NF-kB expr up 3.75 (no result: APP 5'UTR act)
COc1ccc(-c2nnc(SCC(=O)/C(C#N)=C(\C)N)o2)cc1	APP 5'UTR act 194, NF-kB expr up 5.1, STAT1 activator 136
O=C(COc1ccccc1)Nc1nccs1	none
N#CCCn1cc(C(CC(=O)c2ccccc2)C(=O)O)c2ccccc21 (stereo not drawn)	none
Cc1ccc(C(=O)c2ccc(C)cc2)cc1	none
CSCC[C@H](NC(=O)OC(C)(C)C)c1nnc(SCC(=O)Nc2c(C)cccc2C)o1	none
Cc1cc(C)c2c(N)c(-c3nc4ccccc4[nH]3)sc2n1	APP 5'UTR act 142
CCOc1ccc(NC(=O)c2nccnc2CO)cc1	FLuc inhib CS 63, STAT1 activator 144
Cc1c(C(=O)Nc2ccccc2)csc1-c1ccccc1	APP 5'UTR act 189, NF-kB expr up 5.2, FLuc inhib CS 82, STAT1 activator 137
Cc1ccnc(SCc2nc3ccccc3s2)n1	STAT1 activator 130
COc1cccc(C(=O)N2CCN(S(=O)(=O)Cc3ccccc3)CC2)c1	none
CSC1=NCCN1C(=O)c1c(F)cccc1F	none
COc1ccccc1-n1nnnc1SCc1ccccc1	none
O=C(N/N=C1\CCCc2ccccc21)c1ccccc1Cl	none
CCCn1c(C)cc(C(=O)COC(=O)c2cc(S(=O)(=O)NCC(C)C)c(Cl)cc2Cl)c1C	none
CC(=O)N(C)c1ccc(NC(=O)Nc2ccccc2C)cc1	FLuc inhib CS 54
CCOc1ccc(NC(=S)Nc2cc(C)[nH]n2)cc1	STAT1 activator 131.7 (no result: NF-kB expr up)
O=C(/C=C/c1ccc(Br)cc1)c1ccco1	none
CCOc1ccc(NC(=O)c2ccc(CC)s2)c([N+](=O)[O-])c1	STAT1 activator 133
